Measured values as given in ChEMBL document CHEMBL5329156, “Discovery and development of novel substituted monohydrazides as potent antifungal agents” (RSC Med Chem, 2023).

Columns and labels:
Candida albicans [1] = assay: Antifungal activity against itraconazole/fluconazole resistant Candida albicans ATCC 90819 assessed as fungal growth inhibition by double dilution method; assay type: functional
Method in brief: (§1)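 Broth microdilution after CLSI M27-A3/M38-A2 with minor modifications. A single colony was grown overnight in YPD at 35 °C with shaking at 200 rpm. Cells were mixed 1:1 with compound (final 0.06-31.3 µg/mL, from DMSO stocks) and incubated 48 h at 35 °C.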

J774.A1 = assay: Cytotoxicity against J774A.1 cells assessed as reduction in cell viability at 31.3 microg/ml; assay type: toxicity, cell-based; details: mouse, dose 31.3 µg/ml
Method in brief: (§2)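 Cells in DMEM with 10% FBS and 1% Pen/Strep, seeded at 10,000 cells/well and held overnight at 37 °C, 5% CO2. Compounds added at final 31.3-0.12 µg/mL (0.05% DMSO vehicle) for 24 h. Resazurin then added for 6 h; fluorescence read at ex 560/em 590. Triton X-100 1% as positive control; values normalized to vehicle. Run in quadruplicate.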

[Candida] auris [2] = Antifungal activity against Candida auris AR Bank # 386 assessed as fungal growth inhibition by double dilution method; assay type: functional; details: Candidozyma auris
Method in brief: (§3)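 Broth microdilution after CLSI M27-A3/M38-A2 with minor changes. Single colony grown overnight in YPD at 35 °C, 200 rpm. Compound final range 0.06-31.3 µg/mL; incubated 48 h at 35 °C.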

Candida albicans [3] = assay: Antifungal activity against itraconazole/fluconazole resistant Candida albicans ATCC MYA-1237 assessed as fungal growth inhibition by double dilution method; assay type: functional; method in brief: as §1
Candida duobushaemulonii [4] = assay: Antifungal activity against Candida duobushaemulonii AR Bank # 391 assessed as fungal growth inhibition by double dilution method; assay type: functional; details: Candidozyma duobushaemuli; method in brief: as §3
[Candida] auris [5] = Antifungal activity against Candida auris AR Bank # 387 assessed as fungal growth inhibition by double dilution method; assay type: functional; details: Candidozyma auris; method in brief: as §3
Aspergillus fumigatus [6] = assay: Antifungal activity against Aspergillus fumigatus NRRL 163 assessed as fungal growth inhibition by double dilution method; assay type: functional
[Candida] auris [7] = Antifungal activity against Candida auris AR Bank # 383 assessed as fungal growth inhibition by double dilution method; assay type: functional; details: Candidozyma auris; method in brief: as §3
HEK293 = assay: Cytotoxicity against human HEK-293 cells assessed as reduction in cell viability at 31.3 microg/ml; assay type: toxicity, cell-based; details: dose 31.3 µg/ml; method in brief: as §2
Candida albicans [8] = assay: Antifungal activity against Candida albicans ATCC 10231 assessed as fungal growth inhibition by double dilution method; assay type: functional; method in brief: as §3
Aspergillus fumigatus [9] = assay: Antifungal activity against Aspergillus fumigatus NRRL 6113 assessed as fungal growth inhibition by double dilution method; assay type: functional
[Candida] auris [10] = Antifungal activity against Candida auris AR Bank # 0384 assessed as fungal growth inhibition by double dilution method; assay type: functional; details: Candidozyma auris; method in brief: as §3
[Candida] auris [11] = Antifungal activity against Candida auris AR Bank # 0390 assessed as fungal growth inhibition by double dilution method; assay type: functional; details: Candidozyma auris; method in brief: as §3
Pichia kudriavzevii [12] = assay: Antifungal activity against Pichia kudriavzevii AR Bank # 397 assessed as fungal growth inhibition by double dilution method; assay type: functional; method in brief: as §3
[Candida] auris [13] = Antifungal activity against Candida auris AR Bank # 384 assessed as fungal growth inhibition by double dilution method; assay type: functional; details: Candidozyma auris; method in brief: as §3
[Candida] auris [14] = Antifungal activity against Candida auris AR Bank # 389 assessed as fungal growth inhibition by double dilution method; assay type: functional; details: Candidozyma auris; method in brief: as §3
[Candida] auris [15] = Antifungal activity against Candida auris AR Bank # 381 assessed as fungal growth inhibition by double dilution method; assay type: functional; details: Candidozyma auris; method in brief: as §3
Candida duobushaemulonii [16] = assay: Antifungal activity against Candida duobushaemulonii AR Bank # 392 assessed as fungal growth inhibition by double dilution method; assay type: functional; details: Candidozyma duobushaemuli; method in brief: as §3
HepG2 = assay: Cytotoxicity against human HepG2 cells assessed as reduction in cell viability upto 31.3 microg/ml; assay type: toxicity, cell-based; details: dose < 31.3 µg/ml; method in brief: as §2
Cryptococcus neoformans = assay: Antifungal activity against Cryptococcus neoformans ATCC MYA-895 assessed as fungal growth inhibition by double dilution method; assay type: functional; method in brief: as §3
Aspergillus nidulans = assay: Antifungal activity against Aspergillus nidulans ATCC 38163 assessed as fungal growth inhibition by double dilution method; assay type: functional
Nakaseomyces glabratus [17] = assay: Antifungal activity against Candida glabrata ATCC 2001 assessed as fungal growth inhibition by double dilution method; assay type: functional; method in brief: as §3
[Candida] auris [18] = Antifungal activity against Candida auris AR Bank # 388 assessed as fungal growth inhibition by double dilution method; assay type: functional; details: Candidozyma auris; method in brief: as §3
[Candida] auris [19] = Antifungal activity against Candida auris AR Bank # 390 assessed as fungal growth inhibition by double dilution method; assay type: functional; details: Candidozyma auris; method in brief: as §3
Nakaseomyces glabratus [20] = assay: Antifungal activity against Candida glabrata ATCC 22019 assessed as fungal growth inhibition by double dilution method; assay type: functional; method in brief: as §3
Candida albicans [21] = assay: Antifungal activity against itraconazole/fluconazole susceptible Candida albicans ATCC MYA-2876 assessed as fungal growth inhibition by double dilution method; assay type: functional; method in brief: as §1
Candida albicans [22] = assay: Antifungal activity against Candida albicans ATCC 64124 assessed as fungal growth inhibition by double dilution method; assay type: functional; method in brief: as §1
Clavispora lusitaniae = assay: Antifungal activity against Clavispora lusitaniae AR Bank # 398 assessed as fungal growth inhibition by double dilution method; assay type: functional; method in brief: as §3
Candida albicans [23] = assay: Antifungal activity against itraconazole/fluconazole resistant Candida albicans ATCC MYA-1003 assessed as fungal growth inhibition by double dilution method; assay type: functional; method in brief: as §1
Saccharomyces cerevisiae [24] = assay: Antifungal activity against Saccharomyces cerevisiae AR Bank # 399 assessed as fungal growth inhibition by double dilution method; assay type: functional; method in brief: as §3
[Candida] haemuloni [25] = Antifungal activity against Candida haemulonii AR Bank # 395 assessed as fungal growth inhibition by double dilution method; assay type: functional; details: Candidozyma haemuli; method in brief: as §3
[Candida] haemuloni [26] = Antifungal activity against Candida haemulonii AR Bank # 393 assessed as fungal growth inhibition by double dilution method; assay type: functional; details: Candidozyma haemuli; method in brief: as §3
Candida duobushaemulonii [27] = assay: Antifungal activity against Candida duobushaemulonii AR Bank # 394 assessed as fungal growth inhibition by double dilution method; assay type: functional; details: Candidozyma duobushaemuli; method in brief: as §3
Kodamaea ohmeri = assay: Antifungal activity against Kodamaea ohmeri AR Bank # 396 assessed as fungal growth inhibition by double dilution method; assay type: functional; method in brief: as §3
[Candida] auris [28] = Antifungal activity against Candida auris AR Bank # 382 assessed as fungal growth inhibition by double dilution method; assay type: functional; details: Candidozyma auris; method in brief: as §3
Pichia kudriavzevii [29] = assay: Antifungal activity against Pichia kudriavzevii ATCC 6258 assessed as fungal growth inhibition by double dilution method; assay type: functional; method in brief: as §3
Candida albicans [30] = assay: Antifungal activity against itraconazole/fluconazole susceptible Candida albicans ATCC MYA-2310 assessed as fungal growth inhibition by double dilution method; assay type: functional; method in brief: as §1
Aspergillus fumigatus [31] = assay: Antifungal activity against Aspergillus fumigatus NRRL 5109 assessed as fungal growth inhibition by double dilution method; assay type: functional
[Candida] auris [32] = Antifungal activity against Candida auris AR Bank # 385 assessed as fungal growth inhibition by double dilution method; assay type: functional; details: Candidozyma auris; method in brief: as §3
Aspergillus flavus = assay: Antifungal activity against Aspergillus flavus ATCC MYA-3631 assessed as fungal growth inhibition by double dilution method; assay type: functional
Aspergillus terreus = assay: Antifungal activity against Aspergillus terreus ATCC MYA-3633 assessed as fungal growth inhibition by double dilution method; assay type: functional
Saccharomyces cerevisiae [33] = assay: Antifungal activity against Saccharomyces cerevisiae AR Bank # 400 assessed as fungal growth inhibition by double dilution method; assay type: functional; method in brief: as §3

O=C(NNc1cccc(Cl)c1)c1cnccn1
> 31.3 µg/mL: MIC (Aspergillus fumigatus [6]) | MIC (Aspergillus fumigatus [9]) | MIC (Aspergillus fumigatus [31]) | MIC (Aspergillus flavus)
≤ 0.06 µg/mL: MIC ([Candida] auris [2])
7.8 µg/mL: MIC (Candida albicans [30])
3.9 µg/mL: MIC (Candida albicans [1]) | MIC (Nakaseomyces glabratus [17])
Non-Toxic: Activity (J774.A1) | Activity (HEK293) | Activity (HepG2)
0.49 µg/mL: MIC ([Candida] auris [15]) | MIC ([Candida] auris [19]) | MIC (Clavispora lusitaniae)
0.12 µg/mL: MIC (Pichia kudriavzevii [12]) | MIC (Candida duobushaemulonii [16]) | MIC (Candida duobushaemulonii [27]) | MIC (Kodamaea ohmeri) | MIC ([Candida] auris [28])
0.24 µg/mL: MIC (Candida duobushaemulonii [4]) | MIC ([Candida] auris [5]) | MIC ([Candida] auris [7]) | MIC (Candida albicans [8]) | MIC ([Candida] auris [14]) | MIC (Cryptococcus neoformans) | MIC ([Candida] auris [18]) | MIC ([Candida] haemuloni [25]) | MIC ([Candida] haemuloni [26]) | MIC (Pichia kudriavzevii [29]) | MIC ([Candida] auris [32])
0.98 µg/mL: MIC (Candida albicans [3]) | MIC ([Candida] auris [11]) | MIC ([Candida] auris [13]) | MIC (Aspergillus nidulans) | MIC (Candida albicans [23]) | MIC (Saccharomyces cerevisiae [24]) | MIC (Aspergillus terreus) | MIC (Saccharomyces cerevisiae [33])
1.95 µg/mL: MIC ([Candida] auris [10]) | MIC (Nakaseomyces glabratus [20]) | MIC (Candida albicans [21]) | MIC (Candida albicans [22])

COc1cccc(NNC(=O)c2cnccn2)c1
3.9 µg/mL: MIC (Candida duobushaemulonii [4]) | MIC ([Candida] auris [18]) | MIC (Saccharomyces cerevisiae [33])
1.95 µg/mL: MIC (Candida albicans [1]) | MIC (Candida albicans [3]) | MIC ([Candida] auris [7]) | MIC ([Candida] auris [10]) | MIC ([Candida] auris [13]) | MIC ([Candida] auris [15]) | MIC (Aspergillus nidulans) | MIC (Nakaseomyces glabratus [20]) | MIC (Candida albicans [21]) | MIC (Clavispora lusitaniae) | MIC (Candida duobushaemulonii [27]) | MIC (Candida albicans [30]) | MIC (Aspergillus terreus)
0.49 µg/mL: MIC ([Candida] auris [2]) | MIC (Candida albicans [8]) | MIC (Pichia kudriavzevii [12]) | MIC (Cryptococcus neoformans) | MIC ([Candida] haemuloni [25]) | MIC ([Candida] haemuloni [26]) | MIC (Kodamaea ohmeri) | MIC (Pichia kudriavzevii [29])
7.8 µg/mL: MIC (Nakaseomyces glabratus [17]) | MIC (Saccharomyces cerevisiae [24]) | MIC (Aspergillus fumigatus [31]) | MIC ([Candida] auris [32])
15.6 µg/mL: MIC (Aspergillus fumigatus [6])
> 31.3 µg/mL: MIC (Aspergillus fumigatus [9]) | MIC (Aspergillus flavus)
0.98 µg/mL: MIC ([Candida] auris [5]) | MIC ([Candida] auris [11]) | MIC ([Candida] auris [14]) | MIC (Candida duobushaemulonii [16]) | MIC ([Candida] auris [19]) | MIC (Candida albicans [22]) | MIC (Candida albicans [23]) | MIC ([Candida] auris [28])
Non-Toxic: Activity (J774.A1) | Activity (HEK293) | Activity (HepG2)
